Test results reported in ChEMBL document CHEMBL3112482, “Nonclassical antifolates, part 5. Benzodiazepine analogs as a new class of DHFR inhibitors: synthesis, antitumor testing and molecular modeling study” (Eur J Med Chem, 2014).

How the values were obtained:
Assay type in all cases: functional
[1] = system: HCT-116; assay: Growth inhibition of human HCT116 cells at 10 uM after 48 hrs; details: HCT-116, 48 h, read-out: GI
Summary of the method: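 Single-dose primary screen in the NCI 60 human tumour cell line panel, run at the NCI facility. The panel covers nine subpanels: leukaemia, non-small cell lung, colon, CNS, melanoma, ovarian, renal, prostate and breast. Read-out was percent growth of treated cells, shown as a mean graph and reported as percent growth inhibition.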

[2] = system: Cancer cell lines; assay: Ratio of 5-FU GI50 to compound GI50 for human breast cancer cells
Summary of the method: (§1)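 Compounds passing the NCI single-dose primary screen were retested across the 60 human tumour cell lines (nine subpanels) over a 5-log dose range. GI50, TGI and LC50 were recorded for each cell line, with 5-fluorouracil run as the reference drug. Subpanel values for compound and 5-FU were then compared.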

[3] = system: Leukemia cell; assay: Ratio of 5-FU GI50 to compound GI50 for human leukemia cells; summary of the method: as §1
[4] = system: Cancer cell lines; assay: Ratio of 5-FU LC50 to compound LC50 for human renal cancer cells; summary of the method: as §1
[5] = system: Cancer cell lines; assay: Ratio of 5-FU TGI to compound TGI for human prostate cancer cells
[6] = system: Cancer cell lines; assay: Ratio of 5-FU LC50 to compound LC50 for human prostate cancer cells; summary of the method: as §1
[7] = system: Cancer cell lines; assay: Ratio of 5-FU LC50 to compound LC50 for human non-small cell lung cancer cells; summary of the method: as §1
[8] = system: Cancer cell lines; assay: Ratio of 5-FU TGI to compound TGI for human CNS cancer cells
[9] = system: Melanoma cell; assay: Ratio of 5-FU TGI to compound TGI for human melanoma cells
[10] = system: Cancer cell lines; assay: Ratio of 5-FU GI50 to compound GI50 for human non-small cell lung cancer cells; summary of the method: as §1

`COc1ccc(/C=C2\CCCc3c2nc(C)nc3-c2ccc(OC)cc2)cc1` showed an inhibition of growth at 10 µM [1] of less than 30%.

For `COc1cc(/C=C2\CCCc3c2nc(N)nc3-c2cc(OC)c(OC)c(OC)c2)cc(OC)c1OC`, the RatioGI50 [2] was 15, the RatioGI50 [3] was 15 and the RatioLC50 [4] was 15. For the same compound, the Ratio [5] was 15, the RatioLC50 [6] was 15 and the RatioLC50 [7] was 15. For the same compound, the Ratio [8] was 15, the Ratio [9] was 15 and the RatioGI50 [10] was 15.

For `COc1cc(/C=C2\CCCC3=C(c4cc(OC)c(OC)c(OC)c4)Nc4ccccc4N=C32)cc(OC)c1OC`, the RatioGI50 [2] was 11, the RatioGI50 [3] was 11 and the RatioLC50 [4] was 11. The Ratio [5] was 11, the RatioLC50 [6] was 11 and the RatioLC50 [7] was 11. The Ratio [8] was 11, the Ratio [9] was 11 and the RatioGI50 [10] was 11.

For `COc1ccc(/C=C2\CCCc3c2nc(N)nc3-c2ccc(OC)cc2)cc1`, the inhibition of growth at 10 µM [1] was less than 30%.

Compound `COc1ccc(/C=C2\CCCc3c2nc(N)nc3-c2ccc(OC)c(OC)c2)cc1OC` has an inhibition of growth at 10 µM [1] of 92.1%.

Compound `Cc1nc2c(c(-c3ccc(Br)cc3)n1)CCC/C2=C\c1ccc(Br)cc1` has an inhibition of growth at 10 µM [1] of 55.8%.

Compound `COc1ccc(/C=C2\CCCC3=C(c4ccc(OC)cc4)Nc4ccccc4N=C32)cc1` has an inhibition of growth at 10 µM [1] of 61.9%.

In the case of `COc1cc(/C=C2\CCCc3c2nc(C)nc3-c2cc(OC)c(OC)c(OC)c2)cc(OC)c1OC`, the RatioGI50 [2] was 15, the RatioGI50 [3] was 15 and the RatioLC50 [4] was 15. The Ratio [5] was 15, the RatioLC50 [6] was 15 and the RatioLC50 [7] was 15. It also gave a Ratio [8] of 15, a Ratio [9] of 15 and a RatioGI50 [10] of 15.
